XBP1 UPR activ = activators of adaptive arm of unfolded protein response (XBP1). 330,000 compounds, 0.33% hits. AID 463104. CHO-XBP1 luciferase reporter, IRE1-XBP1 UPR activation, luminescence; percent of tunicamycin response, DMSO as zero. activation, % at 20 µM;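 active = versus positive control, 20 µM dose yields 30% or more activation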;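 note: 100% = tunicamycin at 10 µg/mL and 0% = DMSO only wells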
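Material: IRE1-XBP1 luciferase reporter CHO line / Quantity: one thousand reporter cells per well / Buffer or medium: F12 with 10% serum / Compound: 20 µM single concentration, DMSO 1% / Times: 6 h treatment, 37 °C / Detection: Steady-Glo luciferase glow luminescence, 10 min after reagent addition / Benchmarks: tunicamycin high, DMSO low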
T cruzi repl = blocks replication of Trypanosoma cruzi; T. cruzi beta-gal in NIH3T3, luminescence, 90 h; inhibition, % (test concentration not listed); 300,000 compounds, 1.4% hits; AID 1885;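 active = mean inhibition across valid replicates above about 55%, limit read from the data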;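 note: signal also drops with host cell toxicity which is not excluded here; 0% = plate median of DMSO wells and 100% = zero luminescence signal; higher percent means less beta-gal luminescence so fewer parasites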
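System: NIH/3T3 fibroblasts plus reporter T. cruzi. Medium: DMEM plus 2% FBS. Probe or stimulus: 5000 reporter trypomastigotes per well. Compound: single 50 nL compound addition per well in DMSO. Incubation: co-culture of at least 90 h after 3 h attachment. Detection: GalScreen β-gal luminescence, detergent lysis, 60 min. Evaluation: parasite load inhibition, %.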
CHOP inh = CHOP inhibition in unfolded protein response | CHO-K1 CHOP-promoter luciferase, tunicamycin-induced, 15-18 h | AID 2732 | 220,000 compounds, 3.8% hits | inhibition, % at 10 µM;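 active = compounds that reduced the stress-induced luciferase reporter signal by more than about 70% of percent inhibition, limit read from the data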;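 note: 0% = tunicamycin plus vehicle and 100% = wells without tunicamycin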
Dynein transport = blocks dynein driven cargo transport along microtubules | z-score, hits read low | 3617.4 mouse cells, GR-EGFP nuclear translocation imaging; test concentration mostly 20 µM; stimulated with dexamethasone, 1 µM; hits give low values | AID 1381 | 220,000 compounds, 0.47% hits;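 active = plate z-score of nuclear minus cytoplasmic receptor signal below a set negative limit, without overly bright fluorescence or cell loss, cut at about -3.5 in these data, passing the limit was not always enough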;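 note: z-score of nuclear minus cytoplasmic ring GR-EGFP intensity difference per well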
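Buffer or medium – tet-free medium with charcoal-stripped serum · Signal – automated 10x imaging of fixed Hoechst-stained cells · Also added – dexamethasone agonist, 1.0 µM final, for 30 min · Incubation – induction 48 h, compound 1 h, agonist 30 min · Read-out – GR-EGFP nuclear translocation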
L major viab = reduces viability of Leishmania major promastigotes; resazurin fluorescence viability; inhibition, % at 10 µM; 200,000 compounds, 9% hits; AID 1063; in the data active = inhibition above about 50%;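 note: promastigotes grown with compound for 44 hours at 28 °C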
UPR CHOP act = activators of apoptotic arm of unfolded protein response (CHOP); 330,000 compounds, 0.34% hits; activation, % at 10 µM; CHO-CHOP luciferase reporter, UPR activation, luminescence; percent of tunicamycin response over DMSO baseline;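 active = at 10 µM dose, activation of 40% or more, normalized to positive control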;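 note: 100% = tunicamycin at 10 µg/mL and 0% = DMSO alone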
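Material: CHO-CHOP cells, stable luciferase reporter of PERK-eIF2a-CHOP signalling; quantity: 500 reporter cells seeded per well; buffer or medium: F12 medium containing 10% fetal bovine serum; compound: one dose, 10 µM in 0.5% DMSO; incubation: 6 h compound treatment, 37 °C; measured by: Steady-Glo luciferase luminescence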
* = called active by the depositor; x = no result shown. Shown is part of a subset that was picked to be rich in hits.

SMILES	XBP1 UPR activ	T cruzi repl	CHOP inh	Dynein transport	L major viab	UPR CHOP act
COc1cccc(C2C=C(Nc3ccccc3)C(=O)N2c2ccccc2)c1 (configuration not stated)	0.4	23.4	50.9	-0.52	66.2*	0.5
CCOC(=O)c1sc(Nc2nc3cc4c(cc3s2)OCO4)cc1C	3.7	14.6	98.1*	-0.811	2.3	4.5
CCCCn1c(N)c(S(=O)(=O)c2ccc(C)cc2)c2nc3ccccc3nc21	-0.1	45.8	53.9	0.947	56.3*	-1.9
COCCn1c(-c2ccc(Cl)cc2)nc2oc3cc(OC)ccc3c(=O)c2c1=O	-1.6	9.6	15.4	-0.0419	x	1.5
CSCCC(NS(=O)(=O)c1ccccc1F)C(=O)N1CCCCCC1 (configuration not stated)	-0.1	7.5	x	x	x	1.5
Cc1ccc(NC(=O)CN2C(=O)/C(=C3\SC(=S)N(C4CCS(=O)(=O)C4)C3=O)c3ccccc32)cc1 (configuration not stated)	x	x	-22.7	-0.101	90.6*	x
NN(Cc1ccccc1)C(=S)Nc1ccc(Cl)c(Cl)c1	-2.2	4.3	x	x	x	1.9
O=C(/C=C/c1ccccc1)Nc1ccc(CN2CCOCC2)cc1	2.4	22.6	-17.9	-0.507	12.9	4.3
O=C(CSc1ccc(-c2ccccn2)nn1)c1ccccc1	1.0	6.4	-0.6	0.785	46.3	0.5
CCOc1cc(/C=N/O)ccc1OCc1ccc(C)cc1	1.4	22.4	24.6	-0.115	60.6*	4.6
CC1CCCN(C(=O)COC(=O)C2=COCCO2)C1 (configuration not stated)	1.1	x	x	x	x	1.7
O=C(Cn1cnc2cc([N+](=O)[O-])ccc2c1=O)Nc1ccc2c(c1)CCC2	-3.9	64.0*	-9.0	0.941	2.9	3.7
COc1ccc2cc(CN(Cc3cccs3)Cc3nnnn3Cc3ccccc3)c(=O)[nH]c2c1	-1.2	30.9	6.2	1.53	21.4	1.6
CCCS(=O)(=O)c1nc(S(=O)(=O)c2ccc(C)cc2)c(N2CCN(CCO)CC2)s1	-6.2	-3.4	x	x	x	0.4
C=CCc1cccc(/C=N/NC(=O)C(C)Nc2cccc(C)c2)c1O (configuration not stated)	-2.2	81.5*	91.1*	-0.438	18.9	-3.5
O=C(NCCCn1ccnc1)C1CCN(S(=O)(=O)c2cc([N+](=O)[O-])ccc2Cl)CC1	-2.0	x	x	x	x	-0.5
Cc1cc(C)n(/N=C/c2c[nH]c3ccccc23)c(=O)c1	-0.3	-16.3	24.2	-0.532	-2.5	-0.6
COc1ccc(OC)c(C(=O)CSc2nnc(Cc3cccs3)n2CCc2ccccc2)c1	-1.3	21.9	26.7	0.601	96.9*	1.4
Cc1nnsc1S(=O)c1ccc(Cl)cc1 (configuration not stated)	-8.2	34.2	x	x	x	6.0
Cc1ccc(-c2csc(N3CCC(C(N)=O)(N4CCCCC4)CC3)n2)cc1	-1.5	18.3	81.7*	-0.338	-0.1	-0.1
CNC(=S)N1N=C(c2ccc(C)cc2)CC1c1ccc(Br)cc1 (configuration not stated)	-3.7	33.1	55.3	1.19	100.2*	0.4
c1ccc(COc2ccc(-c3sc(Nc4ccccc4)n[n+]3-c3ccccc3)cc2)cc1	-0.7	32.3	x	x	x	2.6
S=C(Nc1ccc(Cl)cc1Cl)Nc1ccccc1Oc1ccccc1	0.7	3.9	78.5*	-0.64	6.9	-4.0
Cc1cc(C)nc(-n2nc(C)c3c(C(F)(F)F)cc(=O)[nH]c32)n1	-1.0	1.9	22.3	-1.05	9.0	2.7
Cc1cccc(C(=O)O/N=C/c2c(N3CCOCC3)n(C)c3ccccc23)c1	10.6	72.9*	19.8	1.14	98.9*	9.7
SMILES	XBP1 UPR activ	T cruzi repl	CHOP inh	Dynein transport	L major viab	UPR CHOP act
Cc1cccc(-c2cc(C(=O)NCc3ccccn3)c3ccccc3n2)c1	-0.6	6.0	11.3	-1.18	6.0	3.9
CCCCN1CCc2c1nc1ccc(Br)cc1c2N	-3.3	25.1	2.7	0.281	100.8*	-1.6
CCCCNc1nc2ccccc2n1CC(=O)N1CCc2ccccc2C1	-1.9	8.8	27.6	0.906	69.9*	-0.2
O=C(NCCCl)C1Cc2c(ccc3ccccc23)O1 (configuration not stated)	-0.5	-8.2	-3.2	0.916	-4.9	-0.5
Cc1ccc(-c2oc3ncnc(N)c3c2-c2ccc(C)cc2)cc1	-0.3	36.8	82.3*	0.189	-5.6	0.2
CCOC(=O)c1ccc(S(=O)(=O)NC2CCC(C)CC2)cc1 (configuration not stated)	-0.1	x	x	x	x	-1.0
COc1ccc(/C=C2/C(=O)N(c3nc4ccccc4s3)N=C2CSc2ccc(Cl)cc2)cc1	-0.8	4.3	49.6	-3.33	99.5*	36.5
CC1(C)C2CC=C(/C=N/NC(=S)Nc3cccnc3)C1C2 (configuration not stated)	-1.0	13.2	38.1	0.0447	97.4*	1.7
Cc1ccc(-n2c(C)nnc2SCC(=O)N(C)c2c(N)n(Cc3ccccc3)c(=O)[nH]c2=O)cc1	1.7	x	x	x	x	-3.2
CN(CC(=O)Nc1ccc(F)c(F)c1F)C1CCCCC1	-0.3	-0.3	75.1*	2.69	-0.4	-2.1
C=CCN(C(=O)CN1CCCCC1)c1nc(-c2ccccc2)cs1	-1.4	25.5	x	x	x	4.7
CCc1ccc(OCCOCCN2CCN(C)CC2)cc1	-3.9	43.6	x	x	x	0.2
O=C(c1ccc(Cl)c(S(=O)(=O)N2CCOCC2)c1)N1CCCCCC1	1.7	-1.5	x	x	x	0.2
N#Cc1ccccc1NS(=O)(=O)c1cc2c3c(c1)CCC(=O)N3CCC2	-1.9	34.9	x	x	x	-1.4
O=C1CN(C(=O)c2ccc(Br)o2)C(c2ccccc2)c2cc(F)ccc2N1 (configuration not stated)	7.2	25.1	25.0	-0.879	92.4*	-0.2
Oc1ccccc1-c1nnc(COc2ccc(Cl)cc2Cl)o1	4.0	0.3	72.8*	0.843	-10.5	2.5
CCN(CC)CCNC(=O)COc1ccc(OC)cc1	-4.5	-15.5	x	x	x	-0.2
